# Compound activity (PubChem)
# NR2E3 ag-1 = human photoreceptor-specific nuclear receptor agonism. Q9Y5X4. CHO-S Gal4-NCOR/VP16-NR2E3 two-hybrid, luciferase. inhibition of corepressor binding, % at 3.98 µM. actives 0.35% (n = 360,000). AID 602229;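 active means inhibition above the mean of all tested compounds plus 3 SD, cut at about 70% in these data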;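 further: 0% = DMSO with NR2E3 transfected cells and 100% = cells lacking NR2E3 construct; higher means lower luciferase signal from less NR2E3 corepressor binding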
# Target sequence (Q9Y5X4 whole entry, looked up, the tested form may be a part): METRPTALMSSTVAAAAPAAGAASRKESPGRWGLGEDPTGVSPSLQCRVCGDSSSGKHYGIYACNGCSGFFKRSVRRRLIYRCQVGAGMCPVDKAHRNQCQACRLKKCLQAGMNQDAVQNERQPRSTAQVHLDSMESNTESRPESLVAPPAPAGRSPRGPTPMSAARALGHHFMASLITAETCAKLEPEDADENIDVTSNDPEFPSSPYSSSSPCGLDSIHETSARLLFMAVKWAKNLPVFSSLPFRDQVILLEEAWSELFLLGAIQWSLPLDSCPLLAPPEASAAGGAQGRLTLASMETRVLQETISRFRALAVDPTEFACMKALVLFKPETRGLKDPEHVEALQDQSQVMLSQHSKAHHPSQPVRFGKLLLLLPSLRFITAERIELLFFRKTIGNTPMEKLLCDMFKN
# PG9 binder = PG9 antibody binding by small molecule; TR-FRET gp120-PG9 antibody binding; actives 0.43% (n = 360,000); inhibition, % at 6.7 µM; AID 624416; in the data active means inhibition above about 8.5%
# MC4R antag cAMP = blocks human MC4R cAMP signaling. inhibition, % at 6.5 µM. MC4R-expressing cells, MTII-stimulated cAMP, LANCE TR-FRET. P32245. AID 540295. actives 0.48% (n = 360,000);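 active means inhibition above its plate's cutoff, the mean of tested wells on that plate plus 3 SD, cut at about 29% in these data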;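 further: 0% = Melanotan II alone and 100% = Melanotan II plus saturating MCL0020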
#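 Material: human MC4R-expressing U2OS cells. Probe or stimulus: Melanotan II challenge. Dosing: 6.5 µM single dose. Times: 30-min compound, 1-h challenge, 1-h detection, room temperature. Technique: TR-FRET with Eu-cAMP and labeled anti-cAMP, 671 nm. Replication: singlicate.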
# NR2E3 ag-2 = agonists of human nuclear receptor NR2E3; Q9Y5X4; GST-NR2E3/biotin-RetCOR TR-FRET, 1536-well; inhibition of corepressor binding, % at 4.78 µM; actives 0.12% (n = 320,000);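 active means percent inhibition above the cutoff of mean plus 3 SD of all tested compounds, set per screening campaign, cut at about 20% in these data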;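 further: 0% = DMSO wells and 100% = biotin wells as full block of FRET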
#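 Material: NR2E3–RetCOR corepressor complex / Incubation: Compound–protein incubation for 5 h at 4 °C / Dosing: compound at 4.8 µM, single dose / Detection: time-resolved FRET / Benchmarks: high control biotin, low control 0.6% DMSO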
# Rev-erbA mod = modulates human Rev-erb alpha binding to DNA | P20393 | Rev-erbα–FITC-DNA binding, fluorescence polarization, 90 min | activity, % at 10 µM | actives 0.79% (n = 370,000) | AID 1259318;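 active means activity above about 14%, limit read from the data; passing the limit was not always enough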;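 further: 0% = DMSO wells with 35 nM protein and 100% = DMSO wells with 750 nM protein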
# MC4R barr agon = human MC4R agonism via beta-arrestin; P32245; U2OS MC4R beta-arrestin complementation, luminescence; percent of melanotan II response, DMSO zero; activation, % at 8.9 µM; actives 0.98% (n = 360,000);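 active means activation above a per-plate cutoff, the mean activation of sample wells on that plate plus 3 SD, cut at about 8% in these data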
# MC4R barr ag = human MC4R beta-arrestin agonism confirmation; activation, % at 8.9 µM; actives 31% (n = 2,400); U2OS MC4R beta-arrestin recruitment, luminescence; scaled DMSO 0%, Melanotan II 100%; shares compounds with MC4R barr agon; AID 602192;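 active means mean activation across replicates above the hit cutoff set in the earlier primary screen, cut at about 8% in these data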
# MOR DOR agonist = activates mu-delta opioid heterodimer, MC4R agonist counter-screen | shares compounds with MC4R barr agon | actives 5.8% (n = 2,400) | activation, % at 9.2 µM | U2OS PathHunter beta-arrestin, beta-gal luminescence; percent of deltorphin B response, DMSO zero;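 active means mean activation across replicates exceeds the hit threshold derived in the earlier primary screen, cut at about 18% in these data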;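 further: 100% = deltorphin B at 0.9 µM final and 0% = DMSO alone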
# PG9 binder conf = PG9 antibody binding, confirmed; shares compounds with PG9 binder; TR-FRET PG9 antibody binding, biochemical; actives 90% (n = 1,500); inhibition, % at 6.7 µM; in the data active means inhibition above about 9%
# PGV04 Ab binding = PGV04 control antibody binding, counter-screen | shares compounds with PG9 binder | TR-FRET PGV04 antibody-gp120 binding, biochemical | inhibition, % at 6.7 µM | actives 95% (n = 1,500); in the data active means inhibition above about 9.5%
# Rev-erbA confirm = Rev-erb alpha (human) modulation, hit confirmation. actives 61% (n = 3,000). activation, % at 25 µM. Rev-erb alpha FITC-DNA binding, fluorescence polarization, 90 min. shares compounds with Rev-erbA mod;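 active means activation at or above a set limit, or at least 3 SD above the negative control mean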;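 further: 0% = 35 nM protein with DMSO and 100% = 750 nM protein high control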
# RORg counter = RORgamma DNA-binding activity, dose-response counter-screen; shares compounds with Rev-erbA mod; purified RORgamma protein-FITC-DNA binding, fluorescence polarization; IC50, µM; actives 8% (n = 910); AID 1259320;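 active means Compounds whose fitted half-maximal concentration for disrupting protein-DNA binding is below 10 micromolar; the record names Rev-erb in its text, so the target is in doubt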
# * hit, by the source's call; / = no result shown. Hits are enriched below; roughly 2.7% of the tested compounds scored in any of these assays.
SMILES,NR2E3 ag-1,PG9 binder,MC4R antag cAMP,NR2E3 ag-2,Rev-erbA mod,MC4R barr agon,MC4R barr ag,MOR DOR agonist,Rev-erbA confirm,others
Clc1cccc(-c2nc3c4ccccc4ccn3c2Cc2ccccc2)c1,-19.3,-0.9,/,/,-0.1,/,/,/,/,
CCOc1ccccc1-c1nc(-c2ccc(NC(=O)Cc3ccc(OC)cc3)cc2)no1,-34.3,-0.7,-12.6,-1.3,42.8*,21.1*,25.0*,20.6*,70.0*,RORg counter=>40
COc1ccc(C(=O)NCC(C)(C)CNC(=O)c2ccc(OC)cc2)cc1,2.3,-2.2,0.9,1.1,2.8,-0.6,/,/,/,
CN(C)c1ccc(S(=O)(=O)N2CCCCC2)cc1NC(=O)C1CSC2(C)CCC(=O)N12 (centres undefined),19.4,1.5,-9.6,-1.1,3.4,-3.3,/,/,/,
CCc1ccc(-c2nc(NC(=O)c3ccc(OCC(=O)Nc4ccc(F)cc4)c(OC)c3)sc2C)cc1,-17.0,-0.8,13.1,-2.3,112.8*,11.2*,10.5*,5.1,66.2*,RORg counter=>40
O=C(COc1ccccc1)Nc1nc2cc3c(cc2s1)OCCO3,-85.3,1.7,4.8,-12.3,76.0*,13.9*,6.4,0.7,50.2*,RORg counter=>40
CCOC(=O)CC(=O)CSc1nc(-c2ccc3c(c2)OCO3)cc(C(F)(F)F)c1C#N,7.8,/,28.2,0.8,110.3*,25.5*,8.9*,5.0,84.5*,RORg counter=>40
COc1ccc(CCNS(=O)(=O)c2cccc(C)c2)cc1OC,-14.2,-0.2,6.4,3.4,-0.2,-1.4,/,/,/,
O=C(Nc1ccc(F)cc1)c1cc(-c2ccncc2)nc2c(Cl)cccc12,-15.2,0.9,-1.7,1.9,23.7*,12.3*,0.8,9.7,9.3,
O=C(COc1ccc([N+](=O)[O-])cc1)Nc1ccc2[nH]c(=O)[nH]c2c1,-1.7,-2.0,5.5,0.5,-10.5,-3.3,/,/,/,
COc1ccc(/C=N/Nc2cc(OC)ncn2)cc1,-119.5,-0.9,-2.7,-2.2,1.6,-2.1,/,/,/,
COc1ccc(-c2nn(C)c(=O)c3ccccc23)cc1NC(=O)COc1ccc(C)cc1,-13.9,0.3,-2.1,2.4,34.4*,21.4*,6.2,4.4,8.2,
O=c1[nH]c(/C=C/c2cccc3ccccc23)nc2ccccc12,-64.7,33.0*,0.9,1.6,60.2*,15.9*,1.5,1.8,25.4*,PG9 binder conf=44.6*;PGV04 Ab binding=46.3*
O=C(O)c1ccc(NS(=O)(=O)c2ccc3nnn(O)c3c2)cc1,-5.8,2.4,-1.4,5.3,-0.1,0.9,/,/,/,
CCCCCc1ccc(OCCCC[n+]2cccc(C)c2)c(CCCCC)c1,-4.6,-0.2,10.7,1.5,21.1*,15.8*,13.2*,5.7,27.6*,
Cc1ccc2nsnc2c1NC(=O)CCl,-2.3,0.5,5.5,-3.1,1.1,-4.5,/,/,/,
CCN1CCN(S(=O)(=O)c2ccc(Cl)c(C(=O)N(C)C3CCCCC3)c2)CC1,16.2,1.3,9.5,/,-7.3,-1.8,/,/,/,
